This note sets out measurements from ChEMBL document CHEMBL2346503, “Synthesis and evaluation of novel (18)F-labeled spirocyclic piperidine derivatives as σ1 receptor ligands for positron emission tomography imaging” (J Med Chem, 2013).

Holding throughout (assay type): ADME, organism-based
Data set [1] is described as follows: Metabolic stability in ICR mouse liver at 18.5 MBq, iv after 30 mins by HPLC analysis. The conditions noted are these: read-out: Stability. A digest of the protocol:
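Male ICR mice given radiotracer iv (18.5 MBq, 0.2 mL), killed at 30 min. Brain and liver were homogenized in ice-cold PBS (0.01 M, pH 7.4) and extracted with ice-cold MeCN. Supernatants were filtered, concentrated and analysed by radio-HPLC on a C18 column, acetonitrile/water with 0.1% TFA (45:55), 1 mL/min.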

The test system of data set [2] is Thalamus. The data set is described as follows: Biodistribution in Sprague-Dawley rat thalamus at 23 MBq, iv after 60 mins by microPET imaging/CT study in presence of haloperidol. The conditions noted are these: in vivo, 1 h. A digest of the protocol: (§1)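 Sprague-Dawley rats under isoflurane (1.5–2.5%) in oxygen received 23 MBq radiotracer (0.2 mL saline) via tail vein. Blocking animals were pre-injected with haloperidol (0.2 mL, 1 mg/kg) 5 min before the tracer. MicroPET emission was acquired for 30 min starting 60 min post-injection, followed by a 5 min CT scan; images were summed over 60–90 min.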

The test system of data set [3] is Hypothalamus. The data set is described as follows: Biodistribution in Sprague-Dawley rat hypothalamus at 23 MBq, iv after 60 mins by microPET imaging/CT study in presence of haloperidol. The note with it: in vivo, 1 h. The gist of the method: as §1
Data set [4] has as its system Rattus norvegicus. The data set is described as follows: Biodistribution in Sprague-Dawley rat olfactory bulb at 23 MBq, iv after 60 mins by microPET imaging/CT study. The conditions noted are these: in vivo, 1 h. The gist of the method: as §1
In data set [5] the test system is Cerebellum. The data set is described as follows: Biodistribution in Sprague-Dawley rat cerebellum at 23 MBq, iv after 60 mins by microPET imaging/CT study. The conditions noted are these: in vivo, 1 h. The gist of the method:
as §1

For data set [6], the system named is Hypothalamus. The data set is described as follows: Biodistribution in Sprague-Dawley rat hypothalamus at 23 MBq, iv after 60 mins by microPET imaging/CT study. The conditions noted are these: in vivo, 1 h. A digest of the protocol:
as §1

The test system of data set [7] is Nucleic Acid. The data set is described as follows: Ratio of drug uptake in Sprague-Dawley rat thalamus to cerebellum at 12.2 MBq, iv after 60 mins by autoradiography. The note with it: in vivo, 1 h.
Data set [8] is described as follows: Drug uptake in Sprague-Dawley rat vermian lobule at 12.2 MBq, iv after 60 mins by autoradiography. The conditions noted are these: in vivo, 1 h. The gist of the method:
(§2)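 [¹⁸F]-labelled tracer (0.2 mL, 12.2 MBq) given intravenously to conscious Sprague-Dawley rats (n = 3). Each rat was killed by cervical dislocation 60 min after injection. The brain was removed and frozen in liquid nitrogen, and 20 μm coronal sections were cut on a cryostat for ex vivo autoradiography of regional radioactivity.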

The subject of data set [9] is Thalamus. The data set is described as follows: Drug uptake in Sprague-Dawley rat thalamus at 12.2 MBq, iv after 60 mins by autoradiography. The conditions noted are these: in vivo, 1 h. A digest of the protocol: as §2

As for `[18F]CCOc1ccc(CN2CCC3(CC2)OCc2ccccc23)cc1`, the remaining at 0.5 h in data set [1] was determined as 40.3%. The Drug uptake entry in data set [2], in [3], in [4], in data set [5], in data set [6] and in data set [8] was “Active” each time. In addition, the Drug uptake result in [9] is recorded as “Active”. In [7], the Ratio is reported as 1.38.
